A word on the inhibition: it is the drop in the measured response relative to a control, in per cent.

The results in this text go back to PubChem BioAssay.

The source made the active and inactive calls.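 Rule for the calls, unless noted: active = NADPH fluorescence slope more negative than the mean of all samples by about 3 SD, 99.7% confidence; inactive = the rest.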

Assay [1] is described as follows: inhibitors of TNFa-induced NFkB p65 translocation, primary screen, imaging, HUVEC, MLSMR starter and 10KST1 sets (AID 438;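 active = inhibition above 20% together with a positive visual image hit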;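 note: compound added about 3h40 before a 20 min TNFalpha stimulation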;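 for inhibition: signal is the nuclear over cytoplasmic p65 intensity ratio per well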). Conditions: HUVEC TNFa-induced p65 nuclear translocation; cell count: measured here: nuclei count (cytotoxicity indicator), at 2.08 µM; inhibition: at 2 µM, stronger effect = higher value, 0% TNFa-plus-vehicle, 100% no-TNFa wells.
The nature of assay [2]: endothelial E-selectin expression blockers – imaging, HUVEC, immunofluorescence, MLSMR starter and 10KST1 sets, primary screen (AID 487;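 active = visually confirmed hit in the image check and inhibition above 20%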;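 for inhibition: signal is fraction of cell area covered by stained E-selectin grains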;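 for nuclei count: 100% = median nuclei count of all wells on the same plate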). The conditions noted are these: HUVEC TNFalpha-induced E-selectin immunofluorescence imaging, at 2 µM; inhibition: stronger effect = higher value; nuclei count: measured here: cell number, toxicity.
Assay [3] in a line: Primary imaging screen for DUSP6 inhibitors that restore phospho-Erk in transfected HeLa cells, chemical complementation (AID 609;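 active = compounds giving at least 50% inhibition in the cell-based MKP-3 phosphatase rescue imaging test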;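 for inhibition: phospho-Erk level distribution per well compared with pooled transfected vehicle control wells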). The conditions noted are these: HeLa MKP-3 transfected, phospho-Erk imaging KS statistic, at 10 µM, cells stimulated with TPA for 15 min.
In assay [4] the target is Dual specificity protein phosphatase 6 (Homo sapiens) (UniProt Q16828). The assay is described as above. The conditions noted are these: HeLa MKP-3 transfected, phospho-Erk imaging KS statistic; at 10 µM; stronger effect = higher value; cells stimulated with TPA for 15 min.
Sequence of Dual specificity protein phosphatase 6 (Homo sapiens) (Q16828 whole entry, looked up): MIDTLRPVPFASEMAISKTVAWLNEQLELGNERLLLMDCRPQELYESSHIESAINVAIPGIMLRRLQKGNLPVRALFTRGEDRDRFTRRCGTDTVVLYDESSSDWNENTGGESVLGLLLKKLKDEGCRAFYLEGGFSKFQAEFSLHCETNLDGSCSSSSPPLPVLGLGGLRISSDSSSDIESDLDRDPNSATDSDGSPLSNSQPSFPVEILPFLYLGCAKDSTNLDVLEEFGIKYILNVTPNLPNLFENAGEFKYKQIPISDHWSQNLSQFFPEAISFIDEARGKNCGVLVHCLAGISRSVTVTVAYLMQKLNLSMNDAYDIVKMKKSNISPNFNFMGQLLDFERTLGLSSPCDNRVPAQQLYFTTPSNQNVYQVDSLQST
The target in assay [5] is Voltage-gated potassium channel subunit beta-2 (Rattus norvegicus) (UniProt P62483). The assay can be described thus: inhibitors of rat Kvbeta2 reductase activity – biochemical, NADPH fluorescence, primary screen (AID 622;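 active = fluorescence slope higher than the sample average by over 3 SD, cut at about -0.22 in these data, passing the limit was not always enough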;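 note: slope of raw intensity against log time taken from 70 to 1610 s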). Conditions: recombinant KvBeta, 4-cyanobenzaldehyde reduction, at 10 µM, stronger effect = higher value.
Sequence of Voltage-gated potassium channel subunit beta-2 (Rattus norvegicus) (P62483 whole entry, looked up): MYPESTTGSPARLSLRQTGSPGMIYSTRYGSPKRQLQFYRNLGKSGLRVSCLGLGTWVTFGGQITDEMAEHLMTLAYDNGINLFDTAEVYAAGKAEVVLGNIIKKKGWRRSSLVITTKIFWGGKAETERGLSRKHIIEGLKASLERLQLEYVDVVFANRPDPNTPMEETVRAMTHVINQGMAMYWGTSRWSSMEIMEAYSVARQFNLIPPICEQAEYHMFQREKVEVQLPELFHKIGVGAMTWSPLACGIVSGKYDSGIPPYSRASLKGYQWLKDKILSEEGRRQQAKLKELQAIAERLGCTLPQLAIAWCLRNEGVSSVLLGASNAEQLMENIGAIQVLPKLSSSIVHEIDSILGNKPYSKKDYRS
For assay [6] the target is unchanged. The experiment in a line: enhancers of rat Kvbeta2 NADPH turnover – biochemical, NADPH fluorescence, primary screen (AID 623).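 Note: fluorescence intensity change per second fitted from 20 to 320 s.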 The conditions noted are these: Recombinant KvBeta, NADPH fluorescence decrease slope, 10 min; at 10 µM; stronger effect = lower value.
Assay [7] deals with Muscarinic acetylcholine receptor M4 (Homo sapiens) (UniProt P08173). The experiment in a line: M4-linked GIRK flux change, two-sided – cell-based, HEK293 M4/GIRK, thallium flux, BTC-AM, M4 allosteric agonist project, primary screen (AID 625;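 active = fluorescence slope after compound addition differing from the mean of all tested samples at 99.7% confidence, mostly higher but some lower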;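 note: thallium influx through GIRK channels coupled to M4 in HEK293 cells with BTC-AM dye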). The conditions noted are these: at 10 µM, actives lie on both sides. The method in brief: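 assay system = HEK293 cells with M4 receptor and GIRK channels | medium = pH 7.3 thallium assay buffer | doses = 10 µM final, single point | timing = cells overnight at 37 °C, BTC-AM loading 1 h, reads 2 min total | signal = BTC-AM fluorescence, 1 Hz kinetic reads | read-out = post-addition slope, 15–24 s, of baseline-normalized fluorescence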
Sequence of Muscarinic acetylcholine receptor M4 (Homo sapiens) (P08173 whole entry, looked up): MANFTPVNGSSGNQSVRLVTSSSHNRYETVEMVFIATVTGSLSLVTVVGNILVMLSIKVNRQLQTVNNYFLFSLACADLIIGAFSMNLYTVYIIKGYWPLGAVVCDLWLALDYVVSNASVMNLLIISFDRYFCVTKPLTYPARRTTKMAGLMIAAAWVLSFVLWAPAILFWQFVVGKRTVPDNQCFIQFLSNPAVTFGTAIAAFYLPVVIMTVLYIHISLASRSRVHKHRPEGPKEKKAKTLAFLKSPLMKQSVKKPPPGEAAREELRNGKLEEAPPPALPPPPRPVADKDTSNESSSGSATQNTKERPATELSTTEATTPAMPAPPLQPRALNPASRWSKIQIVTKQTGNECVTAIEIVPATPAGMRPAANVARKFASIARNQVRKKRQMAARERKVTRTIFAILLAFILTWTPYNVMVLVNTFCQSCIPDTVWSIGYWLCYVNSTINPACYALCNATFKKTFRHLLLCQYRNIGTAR

Assay [8] is described as follows: inhibitors of larval lipid processing in zebrafish, primary screen, whole organism, PED6 fluorescence, gall bladder and intestine (AID 686;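 active = a full or partial loss of lipid-probe fluorescence in the fish gall bladder, intestine or both, judged by eye; inactive = no fluorescence loss, or compound toxic to the fish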;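 note: larvae 5 to 7 days old with five fish per well; signal comes from phospholipase A2 cleavage of quenched PED6 carried via bile; overnight exposure to compound and PED6 before scoring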). Conditions: Zebrafish larvae PED6 lipid processing, fluorescence scoring; screened at 20 µM (by protocol). The method in brief: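 Also added: quenched phospholipase substrate PED6, 100 nM final, ingested by larvae; System: zebrafish larvae, 5-7 d; Quantity: 5 larvae per well; Compound: 20 µM single dose; Schedule: overnight compound and PED6 incubation; Read-out: visual per-well fluorescence inhibition score; Measured by: By-eye fluorescence microscopy; Medium: E3.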

A short description of assay [9]: loss of swimming-algae plug formation – whole organism, Chlamydomonas reinhardtii, WT vs cilia-less mutant, absorbance, 96-well, primary screen (AID 463189;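 active = inhibition at or above 50% relative to wild type and mutant plate controls; inactive = inhibition below 50%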;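 note: 0% = wild type cc124 cells in DMSO and 100% = ciliumless bld1 mutant cells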). The conditions noted are these: Chlamydomonas reinhardtii gravitaxis, OD600 absorbance, 2 days; at 10 µM; stronger effect = higher value.
Where [10] appears, read: measured here: cell density z-score.
The mark [11] stands for this setting: measured here: nuclear c-Myc green intensity z-score.
[12] abbreviates: measured here: nuclear pErk red intensity z-score, stronger effect = higher value.

As for `Cc1ccc(-c2nn(C)c(=O)c3ccccc23)cc1CNC(=O)CSc1nc2ccccc2o1`, the cell count in assay [1] was found to be 547. The inhibition in assay [1] is 3.6% (inactive); in [2], 21.6% (inactive); in [4], 1.98% (inactive); in [9], 22.8% (inactive). Besides, in [2], the nuclei count was found to be 106%. The z-score is -1.01 in assay [3] (setting [10]), 1.51 in assay [3] (setting [11]) and 0.619 in assay [3] (setting [12]). In addition, the fluorescence slope in assay [5] is -0.419 (inactive); in assay [7], 0.00502 (inactive). The NADPH fluorescence slope in assay [6] is -5.4e-05 (inactive). Further, the compound was called inactive in [8].

Turning to `COCCCn1c2nc3ccccc3nc2c2c(=O)n(-c3ccccc3OC)c(C)nc21`, the cell count in [1] came to 671. The inhibition in assay [1] is -8.6% (inactive); in assay [2] it was -13.5% (inactive); in [4], 9.07% (inactive); in assay [9], 4.04% (inactive). The same compound gave a nuclei count in assay [2] of 185%. Moreover, the z-score was 0.714 in assay [3] (setting [10]), -0.748 in assay [3] (setting [11]) and 0.0802 in assay [3] (setting [12]). Also, the fluorescence slope is -0.442 (inactive) in [5] and 0.0072 (inactive) in [7]. Further, the NADPH fluorescence slope in [6] was -3.7e-05 (inactive). Further, the outcome in assay [8] was inactive.

For the compound `CSc1nc(N)nc(SCC(=O)C23CC4CC(CC(C4)C2)C3)c1C#N`, the cell count in assay [1] was determined as 491. Further, the inhibition in assay [1] was 2.8% (inactive); in assay [2], -70.2% (inactive); in assay [4], 15.9% (inactive); in assay [9], 35.9% (inactive). This compound had a nuclei count in [2] of 94.4%. Further, the z-score in assay [3] (setting [10]) is -0.797; in [3] (setting [11]), 0.314; in [3] (setting [12]), -0.79. The fluorescence slope in assay [5] was -0.334 (inactive); in assay [7] it was 0.00876 (inactive). Also, the NADPH fluorescence slope in assay [6] was -1.7e-05 (inactive). Also, the compound was called inactive in assay [8].

As for `CCc1cc(=O)oc2cc(C)c(CN3CCCCC3)c(O)c12`, the cell count in [1] worked out at 612. Besides, the inhibition in assay [1] is -9.1% (inactive); in assay [2] it was 31% (inactive); in assay [4], -8.95% (inactive); in assay [9], 4.62% (inactive). This compound also registered a nuclei count in assay [2] of 182%. Moreover, the z-score in assay [3] (setting [10]) was -0.916; in assay [3] (setting [11]), -0.125; in assay [3] (setting [12]) it was 1.01. For the same compound, the fluorescence slope in assay [5] is -0.464 (inactive); in [7], 0.00459 (inactive). In assay [6], the NADPH fluorescence slope was -6.3e-05 (inactive). In assay [8], the call was inactive.

As for `O=C(COc1ccc(Cl)cc1)Nc1ccccc1CO`, the cell count in [1] was found to be 590. Also, the inhibition in assay [1] was -0.5% (inactive); in [2], -9.8% (inactive); in assay [4], 5.42% (inactive); in assay [9] it was -8.26% (inactive). Further, the nuclei count in assay [2] stood at 120%. The z-score in [3] (setting [10]) was 1.01; in assay [3] (setting [11]) it was 0.534; in [3] (setting [12]), -0.247. For the same compound, the fluorescence slope in [5] was -0.435 (inactive); in assay [7], 0.00526 (inactive). Further, the NADPH fluorescence slope in assay [6] is -0.000143 (inactive). For the same compound, the compound was called inactive in [8].

In the case of `CCSc1nnc(NC(=O)NC(CC)(C(F)(F)F)C(F)(F)F)s1`, the cell count in assay [1] is 704. Besides, the inhibition was 0.5% (inactive) in [1], -56.3% (inactive) in [2], 9.07% (inactive) in assay [4] and 22.7% (inactive) in assay [9]. Moreover, in assay [2], the nuclei count is 140%. The results for the z-score in assay [3] (setting [10]), in assay [3] (setting [11]) and in [3] (setting [12]) were -0.466, -0.955 and -0.238, respectively. Further, the fluorescence slope in [5] was -0.431 (inactive); in assay [7] it was 0.00857 (inactive). Also, the NADPH fluorescence slope in assay [6] was -5e-05 (inactive). In addition, the call in [8] was inactive.

As to `CCn1c(SCC(=O)N2CCOCC2)nc2sc3c(c2c1=O)CCCC3`, the cell count in assay [1] was 577. Also, the inhibition was -9.8% (inactive) in assay [1], -55% (inactive) in [2], -8.59% (inactive) in [4] and 13.7% (inactive) in assay [9]. For the same compound, the nuclei count in [2] came out at 122%. The z-score in assay [3] (setting [10]) was -0.0545; in assay [3] (setting [11]) it was -0.0901; in [3] (setting [12]), 0.641. Further, the fluorescence slope is -0.463 (inactive) in assay [5] and 0.0048 (inactive) in assay [7]. Further, the NADPH fluorescence slope in [6] is -0.000111 (inactive). Moreover, the outcome in assay [8] was inactive.

In the case of `CC1(C)CCN(Cc2ccccc2)C1CC#N` (centres undefined), the cell count in assay [1] worked out at 572. For the same compound, the inhibition is -1.7% (inactive) in assay [1], -7.9% (inactive) in assay [2], 3.97% (inactive) in assay [4] and 34.2% (inactive) in assay [9]. The nuclei count in [2] stood at 134%. Further, the z-score in assay [3] (setting [10]) was -0.215; in assay [3] (setting [11]), -0.992; in assay [3] (setting [12]) it was 0.527. The fluorescence slope in assay [5] was -0.353 (inactive); in assay [7], 0.00545 (inactive). Also, the NADPH fluorescence slope in assay [6] is 8.5e-06 (inactive). The call in assay [8] was inactive.

For the compound `COc1ccccc1C1/C(=C(\O)c2ccc3c(c2)OCCO3)C(=O)C(=O)N1CCCN(C)C` (centres undefined), the cell count in assay [1] stood at 402. Besides, the inhibition is 2.9% (inactive) in [1], -18% (inactive) in assay [2], -4.78% (inactive) in assay [4] and 12.8% (inactive) in assay [9]. In assay [2], this compound gave a nuclei count of 134%. Also, the figures for the z-score in assay [3] (setting [10]), in [3] (setting [11]) and in [3] (setting [12]) were 1.75, -0.784 and 1.05, respectively. In addition, the values for the fluorescence slope in assay [5] and in [7] were -0.456 (inactive) and 0.00501 (inactive), respectively. Moreover, in assay [6], the NADPH fluorescence slope was -7.9e-05 (inactive). In addition, the outcome in [8] was inactive.

For `CCCCSc1nnc(-c2ccc(NC(C)=O)cc2)n1C`, the cell count in [1] was found to be 622. Further, the inhibition in assay [1] was -5.3% (inactive); in assay [2], 21.1% (inactive); in [4] it was -13.3% (inactive); in [9] it was -9.33% (inactive). The compound further displayed a nuclei count in assay [2] of 166%. The z-score in assay [3] (setting [10]) is -0.239; in [3] (setting [11]), 0.0535; in assay [3] (setting [12]) it was 0.233. The fluorescence slope is -0.461 (inactive) in assay [5] and 0.00598 (inactive) in [7]. The NADPH fluorescence slope in assay [6] is -3e-05 (inactive). Further, the result in [8] was inactive.

With `Cn1ncc(N=Cc2ccccc2O)c1C(=O)N1CCOCC1`, the cell count in assay [1] came to 723. The inhibition is 6.6% (inactive) in assay [1], -60.6% (inactive) in assay [2], 7.93% (inactive) in assay [4] and 32.2% (inactive) in assay [9]. For the same compound, the nuclei count in assay [2] turned out to be 172%. The z-score is -0.778 in [3] (setting [10]), -0.56 in assay [3] (setting [11]) and 0.451 in assay [3] (setting [12]). Moreover, the fluorescence slope in assay [5] is -0.486 (inactive); in assay [7] it was 0.00481 (inactive). The NADPH fluorescence slope in [6] is -9.6e-05 (inactive). Moreover, the call in assay [8] was inactive.

In the case of `COC(=O)CSc1nc2c(c(=O)n(C)c(=O)n2C)n1CCC(C)C`, the cell count in assay [1] amounted to 599. For the same compound, the inhibition in assay [1] was -7% (inactive); in assay [2], -120% (inactive); in [4], 3.42% (inactive); in [9] it was -12.3% (inactive). In assay [2], this compound had a nuclei count of 130%. Besides, the z-score is -2.77 in assay [3] (setting [10]), 3.03 in assay [3] (setting [11]) and -2.44 in assay [3] (setting [12]). The fluorescence slope in [5] was -0.394 (inactive); in [7] it was 0.00549 (inactive). Besides, the NADPH fluorescence slope in [6] was 6.8e-06 (inactive). Besides, the result in assay [8] was inactive.

In the case of `CCN(CC)CCN1C(=O)C(O)=C(C(C)=O)C1c1ccc(OC)c(OC)c1` (centres undefined), the cell count in [1] is 466. Moreover, the inhibition was 0.4% (inactive) in assay [1], -202% (inactive) in assay [2], -5.62% (inactive) in assay [4] and 2.41% (inactive) in assay [9]. In assay [2], this compound yielded a nuclei count of 182%. In addition, the results for the z-score in assay [3] (setting [10]), in assay [3] (setting [11]) and in assay [3] (setting [12]) were 0.172, -0.258 and 1.22, respectively. In addition, the figures for the fluorescence slope in [5] and in assay [7] were -0.445 (inactive) and 0.00464 (inactive), respectively. The NADPH fluorescence slope in assay [6] is -4.1e-05 (inactive). Also, the call in assay [8] was inactive.
